Measurements from different studies.
Compare with care: the assays were run in different laboratories.
Cell line: HepG2
Effect on: cell growth or viability

| SMILES | test | conditions | measurement | value |
| --- | --- | --- | --- | --- |
| CNc1cccc2cc(C(=O)Nc3ccc(C(=O)O)cc3)c(=O)[nH]c12 | CCK-8 | 10 µM, 48 h | cell death | 1.5% |
| COc1ccc(CCN2CCC(Nc3nc4ccccc4n3Cc3ccc(F)cc3)CC2)cc1 | resazurin | 10 µM, 24 h | viability | 68% |
| COC1=CC(c2cccn2C)=NC1=Cc1ccc(CCCCCCCCCC(C)O)[nH]1 (stereo not drawn) | – | – | IC50 | > 100 µM |
| CC(C)(C)CC(C)(C)Nc1c(-c2cccc(C#N)c2)nc2ncccn12 | MTT | 25 µM, 48 h | viability | 74.5% |
| CNc1cccc2cc(C(=O)NCc3ccc(C(=O)O)cc3)c(=O)[nH]c12 | CCK-8 | 50 µM, 48 h | cell death | 18% |
| CCc1ccc(C2=NC(=Cc3ccc(CCCCCCCCCC(C)O)[nH]3)C(OC)=C2)[nH]1 (stereo not drawn) | – | – | IC50 | 1.76 µM |
| COc1cc2[nH]c(C)c(-c3ccc(Oc4ccc(C(F)(F)F)cc4)cc3)c(=O)c2cc1Cl | resazurin | – | IC50 | > 10 µM |
| CCCCCCn1c(-c2cccc(Cl)c2)n[nH]c1=S | resazurin | 50 µM, 24 h | viability | 92% |
| C/C=C(/C)C(=O)O[C@@H]1[C@H](OC(C)=O)c2c(ccc3ccc(=O)oc23)OC1(C)C | WST-1 | – | IC50 | 50.9 µM |
| CC1=C(C)C(c2ccc[nH]2)=NC1=Cc1ccc(CCCCCCCCCC(C)O)[nH]1 (stereo not drawn) | – | – | IC50 | 9.38 µM |
| N=C(N/N=C/c1ccccc1)N/N=C/c1ccccc1F | resazurin | 24 h | IC50 | 60 µM |
| COc1cc2[nH]c(C)c(-c3ccc(Oc4cccc(OC(F)(F)F)c4)cc3)c(=O)c2cc1Cl | resazurin | – | IC50 | > 10 µM |
| OC(c1cc(C(F)(F)F)nc2c(C(F)(F)F)cccc12)C1CCCCN1 (stereo not drawn) | – | – | IC50 | 11 µM |
| CNc1cccc2cc(C(=O)NCCc3cccc(C(=O)O)c3)c(=O)[nH]c12 | CCK-8 | 10 µM, 48 h | cell death | 5.9% |
| COc1ccc(-c2nc3ncccn3c2NC(C)(C)CC(C)(C)C)cc1O | MTT | 25 µM, 48 h | viability | 77.7% |
| COc1ccc2c(c1)c1c(n2CO)CN2CCc3cc(OC)c(OCc4ccc(F)cc4)cc3C2C1 (stereo not drawn) | – | 5 µM, 24 h | viability | 104% |
| COc1cc2[nH]c(C)c(-c3ccc(Oc4ccc(C(F)(F)F)cn4)cc3)c(=O)c2cc1Cl | resazurin | – | IC50 | > 10 µM |
| COc1ccc2c(c1)c1c(n2CO)CN2CCc3cc(OCc4ccccc4)c(OC)cc3C2C1 (stereo not drawn) | – | 20 µM, 24 h | viability | 88.9% |
| CC1(C)CC[C@]2(C)CC[C@]3(C)[C@H]4CC=C5[C@@H](CC[C@H](O)C5(C)C)[C@]4(C)CC[C@@]3(C)[C@@H]2C1 | WST-1 | – | IC50 | 50.9 µM |
| COc1cc2c(cc1OCc1ccccc1F)C1Cc3c(n(CO)c4ccccc34)CN1CC2 (stereo not drawn) | – | 5 µM, 24 h | viability | 119% |
| N=C(N)c1ccc(OCCCCCOc2ccc(C(=N)N)cc2)cc1 | MTS | 24 h | CC50 | > 20 µM |
| Cc1[nH]c2ccc(F)cc2c(=O)c1-c1ccc(Oc2ccc(OC(F)(F)F)cc2)nc1 | resazurin | – | IC50 | > 10 µM |
| COC(=O)[C@]1(O)C[C@@H](O)[C@@H](O)[C@H](OC(=O)/C=C/c2ccc(O)c(O)c2)C1 | WST-1 | – | IC50 | 30.9 µM |
| COc1ccc2c(c1)c1c(n2CO)CN2CCc3cc(OC)c(OCC(F)(F)F)cc3C2C1 (stereo not drawn) | – | 5 µM, 24 h | viability | 102% |
